“And” between values parts separate entries of the source, which are not always exact repeats. Identical values can stand only once. Marks after values point to notes of the source that are not given here.
How the values were obtained:
[1] = target: T1, CB1Rs (Mus musculus, UniProt P47746); test: [35S]GTPγS binding assay; format: biochemical; conditions: for [35S]GTPγS Binding Emax: concentration-effect curves, mouse brain homogenates, n=3–4; for intrinsic activity at CB1Rs: conclusion from [35S]GTPγS binding data
T1 sequence (P47746 whole entry): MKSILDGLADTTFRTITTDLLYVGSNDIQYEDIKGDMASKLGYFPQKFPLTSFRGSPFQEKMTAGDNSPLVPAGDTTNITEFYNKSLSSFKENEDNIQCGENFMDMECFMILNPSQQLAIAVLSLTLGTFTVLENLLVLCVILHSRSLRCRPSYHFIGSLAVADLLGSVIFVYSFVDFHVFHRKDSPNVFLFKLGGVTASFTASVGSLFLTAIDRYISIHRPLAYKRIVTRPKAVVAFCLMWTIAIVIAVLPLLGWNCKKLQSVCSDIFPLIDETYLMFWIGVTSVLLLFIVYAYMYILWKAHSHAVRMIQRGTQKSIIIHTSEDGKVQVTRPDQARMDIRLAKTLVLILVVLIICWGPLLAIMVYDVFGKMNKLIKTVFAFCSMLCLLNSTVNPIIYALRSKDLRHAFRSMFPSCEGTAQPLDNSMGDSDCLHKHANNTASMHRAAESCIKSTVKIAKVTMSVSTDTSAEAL

[2] = test system: core body temperature (hypothermia); test: Cannabinoid tetrad: core body temperature by biotelemetry; format: in vivo, NIH Swiss mice; conditions: for minimum core body temperature recorded / time to maximal core body temperature reduction (Tmax): 10 mg/kg, i.p.
[3] = test system: locomotor activity; test: Cannabinoid tetrad: locomotor activity by biotelemetry; format: in vivo, NIH Swiss mice; conditions: for locomotor activity: mice
Procedure, shortened: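 Abdominal biotelemetry probes were implanted in male NIH Swiss mice under ketamine 100 mg/kg plus xylazine 10 mg/kg i.p., with at least 7 days recovery. Mice were housed singly, acclimated at least 2 h, and gave at least 1 h of baseline. They were then dosed i.p. in 1:1:18 ethanol:emulphor:saline (10 mL/kg) and moved to a fresh-bedding cage. Activity was logged every 5 min for at least 10 h. Groups of 5 or 6.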

[4] = test system: analgesia (tail flick); test: Cannabinoid tetrad: analgesia, tail-flick latency; format: in vivo, NIH Swiss mice
Procedure, shortened: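 Male NIH Swiss mice (~25–30 g, drug-naïve, groups of 5 or 6) received i.p. test compound in ethanol:emulphor:saline 1:1:18 at 10 mL/kg. Radiant-heat tail flick used sensitivity 150 and light intensity 369, calibrated so untreated mice respond in 2–4 s, with a 10 s cutoff. The photobeam break stopped the timer. One trial per mouse at 0, 10, 30 and 60 min post-dose.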

[5] = test system: catalepsy; test: Cannabinoid tetrad: catalepsy, horizontal bar test; format: in vivo, NIH Swiss mice
Procedure, shortened: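 Catalepsy was measured as time on a horizontal bar in male NIH Swiss mice (groups of 5 or 6, drug-naïve). Dosing was i.p. in 1:1:18 ethanol:emulphor:saline (10 mL/kg). The steel bar was 0.5 cm in diameter and sat 4.0 cm above a platform. Forelimbs went on the bar and hindlimbs on the platform in a rearing posture. Timing ran until both paws left the bar, maximum 30 s. Single trial per time point at 0, 10, 30 and 60 min.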

[6] = target: T1, CB1Rs; test: Competition receptor binding with [3H]CP-55,940 in mouse brain homogenates
[7] = drug 10 μM (receptor-saturating)
[8] = JWH-018 3 mg/kg i.p. alone, mice
[9] = drug 1 μM co-incubated with CB1R antagonist O-2050 1 μM
[10] = 10 mg/kg, i.p., relative to vehicle
[11] = M4 10 mg/kg i.p. + JWH-018 3 mg/kg i.p. vs JWH-018 alone

Compound: CCCCCCC(C)(C)c1ccc([C@@H]2C[C@H](O)CC[C@H]2CCCO)c(O)c1 [CP-55,940, reference compound]
- [35S]GTPγS Binding Emax [1]: 0.26 ± 0.01 ^a pmole/mg
- intrinsic activity at CB1Rs [1]: full CB1R agonists
- [35S]GTPγS Binding ([1]; drug 100 nM): 0.20 ± 0.04 pmol/mg
- [35S]GTPγS Binding + O-2050 (1 μM) ([1]; drug 100 nM co-incubated with CB1R antagonist O-2050 1 μM): 0.06 ± 0.03 pmol/mg
- [35S]GTPγS Binding [1, 7]: 0.32 ± 0.02 pmole/mg and 0.32 ± 0.02 ^c, pmole/mg

Compound: CCCCCn1cc(C(=O)c2cccc3ccccc23)c2ccccc21 [JWH-018, reference compound]
- EC50 ([1]; read-out: EC50 for G-protein activation, JWH-018 alone): 0.008 µM
- maximal decrease in core body temperature to [2, 8]: 30.28 +/− 0.71 °C
- locomotor activity ([3]; JWH-018 3 mg/kg i.p. alone): locomotor suppression
- analgesia (tail flick assay) [4, 8]: robust analgesia
- catalepsy [5, 8]: catalepsy

Compound: CCCCn1cc(C(=O)c2cccc3ccccc23)c2ccccc21 [JWH-073, (1-butyl-1H-indole-3-yl)-1-naphthalenyl-methanone, reference compound]
- [35S]GTPγS Binding Emax [1]: 0.27 ± 0.01 ^a pmole/mg
- intrinsic activity at CB1Rs [1]: full CB1R agonists
- [35S]GTPγS Binding ([1]; drug 1 μM): 0.27 ± 0.04 pmol/mg
- [35S]GTPγS Binding + O-2050 (1 μM) [1, 9]: 0.07 ± 0.02 pmol/mg
- [35S]GTPγS Binding [1, 7]: 0.28 ± 0.03 pmole/mg and 0.28 ± 0.03 ^c pmole/mg
- minimum core body temperature recorded ([2]; mice): 29.74 ± 1.44 °C
- time to maximal core body temperature reduction (Tmax) ([2]; mice): 54.17 ± 5.23 min
- locomotor activity [3, 10]: locomotor suppression

Compound: CCCCn1cc(C(=O)c2cccc3ccccc23)c2c(O)cccc21 [M1]
- [35S]GTPγS Binding Emax [1]: 0.14 ± 0.01 ^b pmole/mg
- intrinsic activity at CB1Rs [1]: partial agonist activity
- [35S]GTPγS Binding ([1]; drug 1 μM): 0.17 ± 0.01 pmol/mg
- [35S]GTPγS Binding + O-2050 (1 μM) [1, 9]: 0.07 ± 0.01 pmol/mg
- [35S]GTPγS Binding [1, 7]: 0.14 ± 0.01 pmole/mg and 0.14 ± 0.01 ^a pmole/mg
- minimum core body temperature recorded ([2]; mice): 30.32 ± 0.66 °C
- time to maximal core body temperature reduction (Tmax) ([2]; mice): 58.00 ± 4.64 min
- locomotor activity [3, 10]: reduction of locomotor activity similar to that observed with administration of JWH-073

Compound: CCCCn1cc(C(=O)c2cccc3ccccc23)c2ccc(O)cc21 [M3]
- Ki ([6]; read-out: CB1R affinity (Ki), displacement of [3H]CP-55,940, mouse brain homogenates, n=4): 1.28 ± 0.47 µM
- intrinsic activity at CB1Rs [1]: partial agonist activity
- [35S]GTPγS Binding ([1]; drug 1 μM): 0.04 ± 0.00 pmol/mg
- [35S]GTPγS Binding + O-2050 (1 μM) [1, 9]: 0.02 ± 0.01 pmol/mg
- [35S]GTPγS Binding [1, 7]: 0.11 ± 0.02 pmole/mg and 0.11 ± 0.02 ^a, ^b pmole/mg

Compound: CCCCn1cc(C(=O)c2cccc3ccccc23)c2cccc(O)c21 [M4]
- antagonism of CB1R agonists and inverse agonists in [35S]GTPγS binding ([1]; M4 10 μM with 100 nM CP, 1 μM JWH-018, 500 nM JWH-073, 10 μM Rimonabant or AM251): significantly antagonized
- Schild plot slope ([1]; M4 against JWH-018): 0.97
- effect on basal [35S]GTPγS binding ([1]; M4 alone, 0.1 nM to 10 μM): neither significantly increased
- intrinsic activity at CB1Rs [1]: lacks significant intrinsic activity
- JWH-018-induced hypothermia, area under the curve 0–500 minutes ([2]; M4 10 mg/kg i.p. + JWH-018 3 mg/kg i.p. vs JWH-018 alone, n=5): significantly attenuated hypothermia
- change in body temperature ([2]; M4 10 mg/kg i.p. alone, mice): no significant change in body temperature
- core body temperature minimum, JWH-018-induced hypothermia with M4 ([2]; M4 10 mg/kg i.p. co-administered with JWH-018 3 mg/kg i.p., mice): 33.09 +/− 0.70 °C
- antagonism of JWH-018-induced locomotor suppression [3, 11]: no difference
- antagonism of JWH-018-induced analgesia [4, 11]: no difference
- antagonism of JWH-018-induced catalepsy [5, 11]: no difference

Compound: O=C(c1cccc2ccccc12)c1cn(CCCCO)c2ccccc12 [M5, 1-(4-hydroxybutyl-1H-indole-3-yl)(naphthalen-1-yl)-methanone]
- intrinsic activity at CB1Rs [1]: partial agonist activity
- [35S]GTPγS Binding ([1]; drug 1 μM): 0.12 ± 0.00 pmol/mg
- [35S]GTPγS Binding + O-2050 (1 μM) [1, 9]: 0.05 ± 0.01 pmol/mg
- [35S]GTPγS Binding [1, 7]: 0.16 ± 0.02 pmole/mg and 0.16 ± 0.02 ^a pmole/mg

Compound: O=C(O)CCCn1cc(C(=O)c2cccc3ccccc23)c2ccccc21 [M6, 4-(3-(1-naphthoyl)-1H-indole-1-yl)-1-butanoic acid]
- displacement of [3H]CP-55,940 specific binding ([6]; concentrations as high as 10 μM, n=3): less than 10%
